Test results from ChEMBL document CHEMBL3822428, “Design, Synthesis, and Biological Evaluation of Potential Prodrugs Related to the Experimental Anticancer Agent Indotecan (LMP400)” (J Med Chem, 2016).
Calls of active or inactive are those of the source. The rule behind the calls is not given here.

Legend:
[1] = molecular target: T1, DNA topoisomerase 1 (Homo sapiens) (UniProt P11387); assay: Inhibition of human recombinant Top1 expressed in baculovirus using [32P]-3-end labeled 117 bp DNA oligonucleotide as substrate assessed as enzyme mediated DNA cleavage at 0.1 to 100 uM after 20 mins by SDS-PAGE analysis relative to camptothecin; parameters: scale not given: the % may be the effect or the level left
T1 sequence (whole entry): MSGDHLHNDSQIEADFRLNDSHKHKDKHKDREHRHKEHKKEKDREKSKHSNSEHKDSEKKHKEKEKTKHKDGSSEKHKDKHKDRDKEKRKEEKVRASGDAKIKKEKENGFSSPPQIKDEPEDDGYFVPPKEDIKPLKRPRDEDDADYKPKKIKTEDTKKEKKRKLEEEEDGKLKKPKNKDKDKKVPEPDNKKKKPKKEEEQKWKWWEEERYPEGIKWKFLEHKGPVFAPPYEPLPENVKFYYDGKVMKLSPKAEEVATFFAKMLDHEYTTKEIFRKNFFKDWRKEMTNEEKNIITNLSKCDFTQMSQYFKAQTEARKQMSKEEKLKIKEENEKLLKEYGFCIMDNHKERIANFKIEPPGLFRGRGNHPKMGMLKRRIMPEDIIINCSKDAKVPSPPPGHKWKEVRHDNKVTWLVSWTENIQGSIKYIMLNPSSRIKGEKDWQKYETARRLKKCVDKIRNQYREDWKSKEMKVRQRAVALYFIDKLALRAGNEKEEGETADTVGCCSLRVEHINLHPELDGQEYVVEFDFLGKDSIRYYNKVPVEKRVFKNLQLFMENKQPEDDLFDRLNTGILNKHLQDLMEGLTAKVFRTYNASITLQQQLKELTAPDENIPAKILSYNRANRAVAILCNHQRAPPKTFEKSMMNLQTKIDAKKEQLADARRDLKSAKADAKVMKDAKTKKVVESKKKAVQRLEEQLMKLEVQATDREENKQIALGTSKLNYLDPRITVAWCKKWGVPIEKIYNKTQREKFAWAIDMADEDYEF
Procedure, shortened: (§1)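 Baculovirus-purified human recombinant Top1 with ~2 nM 117-bp oligonucleotide, 3'-end labeled by Klenow fill-in with [α-32P]dGTP. Stopped with 0.5% SDS and formamide dye; 20% denaturing PAGE, phosphoimager.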

[2] = Antiproliferative activity in human HOP62 cells assessed as cell growth inhibition after 48 hrs by SRB assay; assay type: functional; conditions: HOP-62, 48 h
Procedure, shortened: (§2)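 NCI-60 screen: cells exposed to compound at 100, 10, 1, 0.1 and 0.01 μM for 48 h, then sulforhodamine B staining. Optical density ratio to control plotted as percent growth versus log10 concentration; GI50 interpolated between points above and below 50% growth.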

[3] = Antiproliferative activity in human HCT116 cells assessed as cell growth inhibition after 48 hrs by SRB assay; assay type: functional; conditions: HCT-116, 48 h; procedure, shortened: as §2
[4] = Antiproliferative activity in human SF539 cells assessed as cell growth inhibition after 48 hrs by SRB assay; assay type: functional; conditions: SF-539, 48 h; procedure, shortened: as §2
[5] = Antiproliferative activity in human UACC62 cells assessed as cell growth inhibition after 48 hrs by SRB assay; assay type: functional; conditions: UACC-62, 48 h; procedure, shortened: as §2
[6] = Antiproliferative activity in human […] cells assessed as cell growth inhibition after 48 hrs by SRB assay; assay type: functional; procedure, shortened: as §2
SN12C = assay: Antiproliferative activity in human SN12C cells assessed as cell growth inhibition after 48 hrs by SRB assay; assay type: functional; procedure, shortened: as §2
[7] = Antiproliferative activity in human DU145 cells assessed as cell growth inhibition after 48 hrs by SRB assay; assay type: functional; conditions: DU-145, 48 h; procedure, shortened: as §2
MCF7 = assay: Antiproliferative activity in human MCF7 cells assessed as cell growth inhibition after 48 hrs by SRB assay; assay type: functional; conditions: MCF7, 48 h; procedure, shortened: as §2
[8] = molecular target: T1, DNA topoisomerase 1 (Homo sapiens); assay: Inhibition of human recombinant Top1 expressed in baculovirus using [32P]-3-end labeled 117 bp DNA oligonucleotide as substrate assessed as enzyme mediated DNA cleavage after 20 mins by SDS-PAGE analysis relative to camptothecin; parameters: concentration or dose not given beside the values; procedure, shortened: as §1
Plasma [9] = assay: Drug metabolism in rat plasma assessed as compound 9 formation at 5 uM after 15 mins by LC-MS/MS analysis; assay type: ADME, cell-free; conditions: 0.25 h
Procedure, shortened: (§3)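 Rat plasma at 37 °C with compound at 5 μM, duplicate runs alongside enalapril and warfarin controls. Aliquots taken at 0, 1, 3, 5 and 15 min into three volumes ice-cold methanol with propranolol internal standard, held ≥10 min at -20 °C, centrifuged. Parent quantified by LC-MS/MS in positive ion mode, expressed as % of time-zero concentration.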

[10] = Half life in rat plasma at 5 uM by LC-MS/MS analysis; assay type: ADME, cell-free; procedure, shortened: as §3
[11] = Drug uptake in RPMI1640 medium treated with2-Methoxy-6-(3-morpholinopropyl)-5,12-dioxo-6,12-dihydro-5H-[1,3]dioxolo[4,5:5,6]indeno[1,2-c]isoquinolin-3-yl Methyl Succinate by at 10 uM after 99 hrs by LC-MS analysis; assay type: physicochemical
Procedure, shortened: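 Compound (10 μM) incubated in cell-free RPMI 1640 medium at 37 °C for 99 h. Aliquot filtered and analysed by LC-MS, diode-array detection at 280 nm, flow 0.75 mL/min, for conversion to parent phenol.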

Plasma [12] = assay: Drug uptake in rat plasma treated with of 2-Methoxy-6-(3-morpholinopropyl)-5,12-dioxo-6,12-dihydro 5H-[1,3]dioxolo[4,5:5,6]indeno[1,2-c]isoquinolin-3-yl Acetate after 15 mins by LC-MS/MS analysis; assay type: ADME, cell-free; conditions: 0.25 h; procedure, shortened: as §3

| Activity [1] [%] | GI50 (MCF7) [µM] | Activity [8] | Drug metabolism (Plasma [9]) | half-life at 5 µM [10] [s] | Drug uptake [11] | Drug uptake (Plasma [12]) | SMILES | GI50 [2] [µM] | GI50 [3] [µM] | GI50 [4] [µM] | GI50 [5] [µM] | GI50 [6] [µM] | GI50 (SN12C) [µM] | GI50 [7] [µM] |
| --- | --- | --- | --- | --- | --- | --- | --- | --- | --- | --- | --- | --- | --- | --- |
| – | < 0.01 | 20% | – | – | – | – | COC(=O)CCC(=O)Oc1cc2c3c(n(CCCN4CCOCC4)c(=O)c2cc1OC)-c1cc2c(cc1C3=O)OCO2 | < 0.01 | 0.014 | < 0.01 | < 0.01 | 0.066 | < 0.01 | < 0.01 |
| – | < 0.01 | inactive | metabolite_detected | 54 | – | – | COc1cc2c3c(n(CCCN4CCOCC4)c(=O)c2cc1OC(C)=O)-c1cc2c(cc1C3=O)OCO2 | < 0.01 | < 0.01 | < 0.01 | < 0.01 | 0.269 | < 0.01 | < 0.01 |
| 50 | < 0.01 | – | – | – | – | – | COc1cc2c(=O)n(CCCN3CCOCC3)c3c(c2cc1OC(C)=O)C(=O)c1cc2c(cc1-3)OCO2 | 0.018 | 0.029 | < 0.01 | 0.018 | 0.138 | < 0.01 | < 0.01 |
| – | – | 50% | – | – | – | – | COc1cc2c(=O)n(CCCN3CCOCC3)c3c(c2cc1O)C(=O)c1cc2c(cc1-3)OCO2 | – | – | – | – | 0.871 | – | – |
| – | 0.015 | 20% | – | – | – | – | COc1cc2c3c(n(CCCN4CCOCC4)c(=O)c2cc1OC(=O)c1ccccc1)-c1cc2c(cc1C3=O)OCO2 | 2.14 | 5.89 | 0.135 | 0.059 | 30.9 | 0.195 | 0.724 |
| – | 0.374 | 100% | – | – | – | – | COc1cc2c3c(n(CCCN4CCOCC4)c(=O)c2cc1OC)-c1cc2c(cc1C3=O)OCO2 [INDOTECAN] | – | – | 0.04 | 0.03 | 74.1 | – | – |

Second part, the compound before the results:

| SMILES | Activity [1] [%] | GI50 (MCF7) [µM] | Activity [8] | Drug metabolism (Plasma [9]) | half-life at 5 µM [10] [s] | Drug uptake [11] | Drug uptake (Plasma [12]) | GI50 [2] [µM] | GI50 [3] [µM] | GI50 [4] [µM] | GI50 [5] [µM] | GI50 [6] [µM] | GI50 (SN12C) [µM] | GI50 [7] [µM] |
| --- | --- | --- | --- | --- | --- | --- | --- | --- | --- | --- | --- | --- | --- | --- |
| COc1cc2c3c(n(CCCN4CCOCC4)c(=O)c2cc1OS(=O)(=O)O)-c1cc2c(cc1C3=O)OCO2 | 50 | 0.209 | – | – | – | – | – | 0.389 | 0.389 | 0.263 | 0.263 | 1.12 | 0.355 | 0.417 |
| COc1cc2c3c(n(CCCN4CCOCC4)c(=O)c2cc1O)-c1cc2c(cc1C3=O)OCO2 | – | < 0.01 | 75% | – | – | Active | Active | 0.01 | 0.02 | < 0.01 | < 0.01 | 0.03 | < 0.01 | < 0.01 |
| COc1cc2c(=O)n(CCCN3CCOCC3)c3c(c2cc1OC(=O)c1ccccc1)C(=O)c1cc2c(cc1-3)OCO2 | 20 | 0.033 | – | – | – | – | – | 0.079 | 0.85 | 0.037 | 0.096 | 4.57 | 0.054 | 0.051 |
| COc1cc2c(=O)n(CCCN3CCOCC3)c3c(c2cc1OC(=O)c1cccnc1)C(=O)c1cc2c(cc1-3)OCO2 | 75 | < 0.01 | – | – | – | – | – | 0.012 | 0.03 | < 0.01 | 0.022 | 0.295 | < 0.01 | 0.013 |
| COc1cc2c3c(n(CCCN4CCOCC4)c(=O)c2cc1OC(=O)N(C)C)-c1cc2c(cc1C3=O)OCO2 | – | < 0.01 | 50% | – | – | – | – | 0.032 | 0.026 | 0.021 | 0.017 | 0.105 | 0.025 | 0.032 |
| COc1cc2c3c(n(CCCN4CCOCC4)c(=O)c2cc1OC(=O)c1cccnc1)-c1cc2c(cc1C3=O)OCO2 | – | < 0.01 | 20% | – | – | – | – | < 0.01 | < 0.01 | < 0.01 | < 0.01 | 0.015 | < 0.01 | < 0.01 |
| COC(=O)CCC(=O)Oc1cc2c(=O)n(CCCN3CCOCC3)c3c(c2cc1OC)C(=O)c1cc2c(cc1-3)OCO2 | – | < 0.01 | inactive | – | – | – | – | 0.016 | 0.02 | < 0.01 | 0.018 | 0.037 | < 0.01 | 0.014 |
| COc1cc2c(=O)n(CCCN3CCOCC3)c3c(c2cc1OC(=O)N(C)C)C(=O)c1cc2c(cc1-3)OCO2 | 75 | 0.022 | – | – | – | – | – | 1.7 | 6.07 | 1.86 | 4.47 | 12 | 2.4 | 1.55 |
